Source: ChEMBL document CHEMBL1125163, “Evolution of a series of peptidoleukotriene antagonists: synthesis and structure-activity relationships of 1,6-disubstituted indoles and indazoles” (J Med Chem, 1990)
Calls of active or inactive are those of the source. The calls are words filed in the database; no cut-off is given here.

System: not listed separately
Test: pKB value of the compound
Conditions: not given
Procedure, shortened: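 Guinea pig tracheal strips at 37 °C in Krebs buffer. Cumulative LTE4 concentration-response curves were built in log increments, with responses expressed as % of the maximum to 30 µM carbachol. Antagonist was incubated 30 min before the curve, with vehicle on paired controls. EC50 came from linear regression. KB = [antagonist]/(dose ratio − 1) by the Furchgott method. One curve per tissue.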
Compound `CCCc1c(OCc2ccc(C(=O)O)cc2OC)ccc(C(C)=O)c1O` has a pKB of 6.4.
Compound `CCCCCCOc1ccc(COc2ccccc2C(=O)O)cc1` has a pKB of 5.1.

Species on record: Cavia porcellus
Test: Percent inhibition of the LTE4- induced contraction of guinea pig tracheal spirals at the concentration of 0.33 uM
Assay type: functional
Conditions: Trachea
Procedure, shortened: (§1)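 Guinea pig trachea cut into spiral strips, each trachea split into paired sections. Tissue bath at 37 °C in modified Krebs buffer gassed with 95% O2/5% CO2, 2 g resting tension, 60 min stabilization. After reproducible responses to 10 nM LTE4, compound was added for 10 min, then LTE4 challenge repeated. Percent inhibition is the 2nd vs 3rd response, adjusted by subtracting the vehicle-treated paired section. Paired t test, p < 0.05.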
Compound `CCC(C(=O)Nc1ccc2ccn(Cc3ccc(C(=O)O)cc3OC)c2c1)C1CCCCC1` (stereo not drawn) has an inhibition at 0.33 µM of 18%.
Work on `COc1cc(C(=O)O)ccc1Cn1ccc2ccc(NC(=O)OC(C)C)cc21` yielded an inhibition at 0.33 µM of 24%.
With `CCC(CC)OC(=O)Nc1ccc2ccn(Cc3ccc(C(=O)O)cc3OC)c2c1` the inhibition at 0.33 µM was 31%.
Work on `COc1cc(C(=O)O)ccc1Cn1ccc2ccc(NC(=O)CC3CCCCC3)cc21` yielded an inhibition at 0.33 µM of 53%.

Species on record: Cavia porcellus
Test: Percent inhibition of the LTE4- induced contraction of guinea pig tracheal spirals at the concentration of 1.0 uM
Assay type: functional
Conditions: Trachea
Procedure, shortened: as §1
In the case of `CCCC(C(=O)Nc1ccc2ccn(Cc3ccc(C(=O)O)cc3OC)c2c1)C1CCCC1` (stereo not drawn), the inhibition at 1 µM is reported as 62%.
Work on `COc1cc(C(=O)O)ccc1Cn1ccc2ccc(NC(=O)C(c3ccccc3)C3CCCC3)cc21` (stereo not drawn) yielded an inhibition at 1 µM of 27%.
Work on `COc1cc(C(=O)O)ccc1Cn1ccc2ccc(NC(=O)OC3CC=CCC3)cc21` (stereo not drawn) yielded an inhibition at 1 µM of 47%.
With `CCCCCCOC(=O)Nc1ccc2ccn(Cc3ccc(C(=O)O)cc3OC)c2c1` the inhibition at 1 µM was 30%.

Species on record: Cavia porcellus
Test: Percent inhibition of the LTE4- induced contraction of guinea pig tracheal spirals at the concentration of 3.3 uM
Assay type: functional
Conditions: Trachea
Procedure, shortened: as §1
`COc1cc(C(=O)O)ccc1Cn1ccc2ccc(NC(=O)C(OC)c3ccccc3)cc21` (stereo not drawn) gave an inhibition at 3.3 µM of 52%.
For `COc1cc(C(=O)O)ccc1Cn1ccc2ccc(NC(=O)NC(C)(C)C)cc21`, the inhibition at 3.3 µM was 24%.
Compound `COc1cc(C(=O)O)ccc1Cn1ccc2ccc(NC(=O)C(c3ccccc3)c3ccccc3)cc21` has an inhibition at 3.3 µM of 38%.
In the case of `COc1cc(C(=O)O)ccc1Cn1ccc2ccc(NC(=O)NC3CCCCC3)cc21`, the inhibition at 3.3 µM is reported as 34%.
`COc1cc(C(=O)O)ccc1Cn1ccc2ccc(NC(=O)OC3CCOC3)cc21` (stereo not drawn) gave an inhibition at 3.3 µM of 70%.
`COc1cc(C(=O)O)ccc1Cn1ccc2ccc(NC(=O)C(C)(C)c3ccccc3)cc21` gave an inhibition at 3.3 µM of 23%.
With `COc1cc(C(=O)O)ccc1Cn1ccc2ccc(NC(=O)C(C)c3ccccc3)cc21` (stereo not drawn) the inhibition at 3.3 µM was 59%.
Work on `CCCCCCNC(=O)Nc1ccc2ccn(Cc3ccc(C(=O)O)cc3OC)c2c1` yielded an inhibition at 3.3 µM of 51%.
With `COc1cc(C(=O)O)ccc1Cn1ccc2ccc(NC(=O)OC(C)(C)C)cc21` the inhibition at 3.3 µM was 10%.

Species on record: Cavia porcellus
Test: Percent inhibition of the LTE4- induced contraction of guinea pig tracheal spirals at the concentration of 5 uM
Assay type: functional
Conditions: Trachea
Procedure, shortened: as §1
`CCCC(=O)Nc1ccc2ccn(Cc3ccc(C(=O)O)cc3OC)c2c1` showed an inhibition at 5 µM of 42%.
`COc1cc(C(=O)O)ccc1Cn1ccc2ccc(NC(=O)Cc3ccccc3)cc21` gave an inhibition at 5 µM of 71%.
Compound `CCCCCCCC(=O)Nc1ccc2ccn(Cc3ccc(C(=O)O)cc3OC)c2c1` has an inhibition at 5 µM of 53%.
For `CCCCCCOc1ccc(COc2ccccc2C(=O)O)cc1`, the inhibition at 5 µM was 40%.
`C/C=C/C=C/C(=O)Nc1ccc2ccn(Cc3ccc(C(=O)O)cc3OC)c2c1` showed an inhibition at 5 µM of 28%.

System: not listed separately
Test: Selectivity ratio of the compound
Assay type: functional
Conditions: not given
Compound `CCCc1c(OCc2ccc(C(=O)O)cc2OC)ccc(C(C)=O)c1O` has a Selectivity ratio of 50.
Work on `CCCCCCOc1ccc(COc2ccccc2C(=O)O)cc1` yielded a Selectivity ratio of 10.

Species on record: Cavia porcellus
Test: Percent inhibition of the LTE4- induced contraction of guinea pig tracheal spirals at the concentration of 0.1 uM
Assay type: functional
Conditions: Trachea
Procedure, shortened: as §1
For `COc1cc(C(=O)O)ccc1Cn1ccc2ccc(NC(=O)CC3CCCC3)cc21`, the inhibition at 0.1 µM was 34%.
With `COc1cc(C(=O)O)ccc1Cn1ncc2ccc(NC(=O)CC3CCCC3)cc21` the inhibition at 0.1 µM was 83%.
In the case of `COc1cc(C(=O)O)ccc1Cn1ccc2ccc(NC(=O)OC3CCC3)cc21`, the inhibition at 0.1 µM is reported as 27%.

Species on record: Cavia porcellus
Test: Percent inhibition of the LTE4- induced contraction of guinea pig tracheal spirals at the concentration of 1 uM
Assay type: functional
Conditions: Trachea
Procedure, shortened: as §1
For `CCCCNC(=O)Nc1ccc2ccn(Cc3ccc(C(=O)O)cc3OC)c2c1`, the inhibition at 1 µM was 39%.
Compound `CCCc1c(OCc2ccc(C(=O)O)cc2OC)ccc(C(C)=O)c1O` has an inhibition at 1 µM of 38%.
In the case of `COc1cc(C(=O)O)ccc1Cn1ccc2ccc(NC(=O)NC3CCCC3)cc21`, the inhibition at 1 µM is reported as 73%.
With `COc1cc(C(=O)O)ccc1Cn1ccc2ccc(NC(=O)C3CCCC3)cc21` the inhibition at 1 µM was 58%.
Compound `CCC(C(=O)Nc1ccc2ccn(Cc3ccc(C(=O)O)cc3OC)c2c1)c1ccccc1` (stereo not drawn) has an inhibition at 1 µM of 65%.
For `CCCCC(CC)C(=O)Nc1ccc2ccn(Cc3ccc(C(=O)O)cc3OC)c2c1` (stereo not drawn), the inhibition at 1 µM was 59%.

System: Cysteinyl leukotriene receptor (Cavia porcellus)
Test: Inhibition of the LTE4- induced contraction of guinea pig tracheal spirals at 10 uM.
Conditions: Trachea
Compound `COc1cc(C(=O)O)ccc1Cn1ccc2ccc(NC(=O)Cc3ccc(C(F)(F)F)cc3)cc21` has an inhibition of 13%.
Compound `CCCCCC(=O)Nc1ccc2nn(Cc3ccccc3C(=O)O)cc2c1` has an inhibition of 13%.
In the case of `CCCCCC(=O)Nc1ccc2cnn(Cc3ccc(C(=O)O)cc3)c2c1`, the inhibition is reported as 62%.
`COc1cc(C(=O)O)ccc1Cn1ccc2ccc(NC(=O)C(F)(F)C(F)(F)C(F)(F)F)cc21` gave an inhibition of 40%.
`CCCCOC(=O)Nc1ccc2cn(Cc3ccc(C(=O)O)cc3OC)nc2c1` gave an inhibition of 50%.
`CCC(C(=O)Nc1ccc2cn(Cc3ccc(C(=O)O)cc3OC)nc2c1)c1ccccc1` (stereo not drawn) showed an inhibition of 22%.
`COc1cc(C(=O)O)ccc1Cn1ccc2ccc(NC(=O)Cc3cccs3)cc21` showed an inhibition of 77%.
`COc1cc(C(=O)O)ccc1Cn1ccc2ccc(NC(=O)Cc3ccc(Cl)cc3)cc21` showed an inhibition of 44%.
`CCCC/N=C(\S)Nc1ccc2ccn(Cc3ccc(C(=O)O)cc3OC)c2c1` gave an inhibition of 18%.
`COc1cc(C(=O)O)ccc1Cn1ccc2ccc(NC(=O)CCc3ccccc3)cc21` showed an inhibition of 62%.
Compound `C#CCCC(=O)Nc1ccc2ccn(Cc3ccc(C(=O)O)cc3OC)c2c1` has an inhibition of 47%.
Work on `COc1cc(C(=O)O)ccc1Cn1ccc2ccc(NC(=O)CCCc3ccccc3)cc21` yielded an inhibition of 73%.
`CCCCCCNc1ccc2ccn(Cc3ccc(C(=O)O)cc3OC)c2c1` showed an inhibition of 52%.
Compound `COc1cc(C(=O)O)ccc1Cn1ccc2ccc(NC(=O)Nc3ccccc3C(F)(F)F)cc21` has an inhibition of 42%.
With `COc1cc(C(=O)O)ccc1Cn1ccc2ccc(NC(=O)Cc3ccc(C)cc3)cc21` the inhibition was 29%.
With `CCCCC(C(=O)Nc1ccc2ccn(Cc3ccc(C(=O)O)cc3OC)c2c1)c1ccccc1` (stereo not drawn) the inhibition was 34%.
For `COc1cc(C(=O)O)ccc1Cn1ccc2ccc(NC(=O)c3ccccc3)cc21`, the inhibition was 14%.
Compound `CCN(CC)C(=O)Nc1ccc2ccn(Cc3ccc(C(=O)O)cc3OC)c2c1` has an inhibition of 19%.
Work on `COc1cc(C(=O)O)ccc1Cn1ccc2ccc(NC(=O)NCc3ccccc3)cc21` yielded an inhibition of 57%.
Compound `CCCCCC(=O)Nc1cccc2c1ccn2Cc1ccc(C(=O)O)cc1OC` has an inhibition of 29%.

System: Cysteinyl leukotriene receptor (Cavia porcellus)
Test: Inhibition of the LTE4- induced contraction of guinea pig tracheal spirals at 10 uM; Not significant.
Conditions: Trachea
For `CCCCCC(=O)Nc1ccc2cnn(Cc3ccccc3C(=O)O)c2c1`, the inhibition was “inactive”.
With `CCCCCC(=O)Nc1ccc2c(cnn2Cc2ccccc2C(=O)O)c1` the inhibition was “inactive”.
With `CCCCCC(=O)Nc1ccc2c(cnn2Cc2ccc(C(=O)O)cc2)c1` the inhibition was “inactive”.
For `COc1cc(C(=O)O)ccc1Cn1ccc2ccc(NC(=O)Cc3ccc(-c4ccccc4)cc3)cc21`, the inhibition was “inactive”.
In the case of `CCCCN(C)C(=O)Nc1ccc2ccn(Cc3ccc(C(=O)O)cc3OC)c2c1`, the inhibition is reported as “inactive”.
For `COc1cc(C(=O)O)ccc1Cn1ccc2ccc(NC(=O)Nc3ccccc3)cc21`, the inhibition was “inactive”.
For `CCCCCCCCCC(=O)Nc1ccc2ccn(Cc3ccc(C(=O)O)cc3OC)c2c1`, the inhibition was “inactive”.
For `CCCCCC(=O)Nc1ccc2cn(Cc3ccccc3C(=O)O)nc2c1`, the inhibition was “inactive”.
For `CCCCCC(=O)Nc1ccc2cn(Cc3ccc(C(=O)O)cc3)nc2c1`, the inhibition was “inactive”.
In the case of `COc1cc(C(=O)O)ccc1Cn1ccc2ccc(NC(=O)CCCCCCC(=O)O)cc21`, the inhibition is reported as “inactive”.
In the case of `COc1cc(C(=O)O)ccc1Cn1ccc2ccc(NC(=O)CCCC(C)=O)cc21`, the inhibition is reported as “inactive”.
For `CCCCCC(=O)N(C)c1ccc2ccn(Cc3ccc(C(=O)O)cc3OC)c2c1`, the inhibition was “inactive”.
With `COc1cc(C(=O)O)ccc1Cn1ccc2ccc(NC(=O)Cc3ccc4ccccc4c3)cc21` the inhibition was “inactive”.
In the case of `COc1cc(C(=O)O)ccc1Cn1ccc2ccc(NC(=O)Cc3ccc(OC)c(OC)c3)cc21`, the inhibition is reported as “inactive”.
In the case of `CCCCCC(=O)Nc1ccc2nn(Cc3ccc(C(=O)O)cc3)cc2c1`, the inhibition is reported as “inactive”.
With `COc1cc(C(=O)O)ccc1Cn1ccc2ccc(NC(=O)CCCCCNC(C)=O)cc21` the inhibition was “inactive”.
In the case of `COc1cc(C(=O)O)ccc1Cn1ccc2ccc(NS(=O)(=O)Cc3ccccc3)cc21`, the inhibition is reported as “inactive”.
In the case of `COC(=O)Nc1ccc2ccn(Cc3ccc(C(=O)O)cc3OC)c2c1`, the inhibition is reported as “inactive”.
